{"source": "paper PMC3228901", "about": "(Cancer research, 2011)", "key": {"F9 cells [1]": {"test_system": "F9 cells", "experiment": "Cell permeability assay in F9 cells, mass-spectrometry", "assay_type": "in vitro ADME, mouse", "settings": "2 hours incubation, washed cells", "method_in_brief": "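F9 cells exposed to test compound for 2 h, with DMSO as control, then extensively washed and lysed immediately. Lysate mixed with 4 volumes acetone at −20 °C for 6 h, precipitate removed by centrifugation, supernatant lyophilized and redissolved in methanol. Compound detected by mass spectrometry against pure compound and untreated-cell lysate as m/z references.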"}, "[2]": {"molecular_target": "recombinant human LSD1 protein (Homo sapiens, UniProt O60341)", "experiment": "In vitro LSD1 demethylation assay, di-methylated H3K4 peptide, mass-spectrometry", "assay_type": "biochemical", "settings": "read-out: half maximal inhibitory concentration (IC50) for LSD1, 30 °C, 1 hour, MS peak areas", "method_in_brief": "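GST-tagged human LSD1 was expressed in bacteria and purified; protein was also obtained commercially. The enzyme was incubated with di-methylated H3K4 peptide at 30 °C for 1 h, with test compound at 0–100 μM (0, 1, 2, 5, 10, 20, 50, 100 μM). Me1 and Me0 products were read by MALDI TOF/TOF MS. Conversion efficiency came from integrated product peak areas, and IC50 was fitted from conversion efficiency.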"}, "F9 cells [3]": {"test_system": "F9 cells", "experiment": "Growth of F9 cells, cell numbers counted", "assay_type": "cell-based, mouse", "settings": "50 μM, 30 hours", "method_in_brief": "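F9 cells on gelatin-coated dishes in DMEM/10% FBS were treated with DMSO or 50 μM test compound for 30 h. Cells were then counted and expressed as percent of DMSO control. A separate concentration series was also run over 30 h.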"}, "[4]": {"test_system": "CHRM4 and SCN3A gene expression in F9 cells", "assay_type": "cell-based, mouse", "settings": "10 μM, 24 hours, quantitative RT-PCR", "method_in_brief": "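F9 mouse teratocarcinoma cells, grown in DMEM with 10% FBS on 0.1% gelatin-coated dishes, exposed to 10 μM test compound for 24 h; dose series also run in F9 and HeLa cells. CHRM4 and SCN3A mRNA quantified by real-time RT-PCR. LSD1 siRNA-treated F9 cells served as comparison.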"}, "[5]": {"test_system": "methylated H3K4 in F9 embryonic teratocarcinoma cells", "experiment": "Histone H3 methylation in F9 cells, Western blotting", "assay_type": "cell-based, mouse", "settings": "for IC50: read-out: IC50 in F9 cells (histone H3K4 methylation), various concentrations", "method_in_brief": "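F9 cells received 10 μM test compound for 24 h, plus a concentration series. Total histones were then extracted. Mono- and di-methylated H3K4, tri-methylated H3K4, di-methylated H3K9 and total histone H3 were probed by Western blot with specific antibodies. F9 cells given 50 nM LSD1 siRNA for 48 h served as comparison.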"}, "NTERA-2 cells": {"test_system": "NTERA-2 cells", "experiment": "Growth of NTERA-2 cells", "assay_type": "cell-based, human", "settings": "50 μM, 30 hours", "method_in_brief": "(§1)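 Human pluripotent NCCIT and NTERA-2 cells, maintained in DMEM with 10% FBS, were exposed to 50 μM test compound for 30 h and growth assessed. Non-pluripotent HeLa, 293 and NIH3T3 cells were run under the same conditions.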"}, "NCCIT cells": {"test_system": "NCCIT cells", "experiment": "Growth of NCCIT cells", "assay_type": "cell-based, human", "settings": "50 μM, 30 hours", "method_in_brief": "as §1"}, "293": {"test_system": "293", "experiment": "Growth of 293 cells", "assay_type": "cell-based", "settings": "even at relatively high concentrations (100–200 μM)"}, "HeLa": {"test_system": "HeLa", "experiment": "Growth of HeLa cells", "assay_type": "cell-based", "settings": "even at relatively high concentrations (100–200 μM)"}, "mouse ES cells": {"test_system": "mouse ES cells", "experiment": "Spherical growth of embryonic stem cells", "assay_type": "cell-based", "settings": "50 μM, 30 hours", "method_in_brief": "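Mouse ES cells, cultured on irradiated mouse embryonic fibroblasts in DMEM with 10% FBS, were treated with DMSO or 50 μM test compound for 30 h. Spherical colony growth was then examined.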"}, "NIH 3T3": {"test_system": "NIH 3T3", "experiment": "Growth of NIH 3T3 cells", "assay_type": "cell-based", "settings": "even at relatively high concentrations (100–200 μM)"}}, "data": [{"smiles": "N=C(N)c1ccc(C(=O)N2CCN(C(=O)c3cc(CN4CCN(C(=N)N)CC4)cc([N+](=O)[O-])c3)CC2)cc1", "note": "[CBB1003]", "values": [{"measurement": "presence of compound in F9 cells after exposure", "setting": "F9 cells [1]", "value": "readily found"}, {"measurement": "IC50", "setting": "[2]", "value": 10.5, "unit": "µM"}, {"measurement": "growth of F9 cells", "setting": "F9 cells [3]", "value": "significantly inhibit"}, {"measurement": "activation of CHRM4 and SCN3A expression", "setting": "[4]", "value": "led to the activation"}, {"measurement": "effect on mono- and di-methylated H3K4 in F9 cells", "setting": "[5]; 10 μM, 24 hours", "value": "reproducible increase"}, {"measurement": "effect on tri-methylated H3K4 and di-methylated H3K9 in F9 cells", "setting": "[5]; 10 μM, 24 hours", "value": "very little effects"}, {"measurement": "IC50", "setting": "[5]", "value": "5 to 10", "unit": "µM"}, {"measurement": "growth of NTERA-2 cells", "setting": "NTERA-2 cells", "value": "inhibited"}, {"measurement": "growth of NCCIT cells", "setting": "NCCIT cells", "value": "inhibited"}, {"measurement": "growth inhibition of 293 cells", "setting": "293", "value": "did not display any significant growth inhibition"}, {"measurement": "growth inhibition of HeLa cells", "setting": "HeLa", "value": "did not display any significant growth inhibition"}, {"measurement": "spherical growth of ES cells", "setting": "mouse ES cells", "value": "substantial inhibition"}, {"measurement": "growth inhibition of NIH 3T3 cells", "setting": "NIH 3T3", "value": "did not display any significant growth inhibition"}]}, {"smiles": "COC(=O)c1cc(CN2CCN(C(=N)N)CC2)cc(C(=O)N2CCN(C(=O)c3ccc(C(=N)N)cc3)CC2)c1", "note": "[CBB1007]", "values": [{"measurement": "IC50", "setting": "[2]", "value": 5.27, "unit": "µM"}, {"measurement": "growth of F9 cells", "setting": "F9 cells [3]", "value": "significantly inhibit"}, {"measurement": "IC50", "setting": "[5]", "value": "1 to 5", "unit": "µM"}, {"measurement": "growth of NTERA-2 cells", "setting": "NTERA-2 cells", "value": "inhibited"}, {"measurement": "growth of NCCIT cells", "setting": "NCCIT cells", "value": "inhibited"}, {"measurement": "growth inhibition of 293 cells", "setting": "293", "value": "did not display any significant growth inhibition"}, {"measurement": "growth inhibition of HeLa cells", "setting": "HeLa", "value": "did not display any significant growth inhibition"}, {"measurement": "spherical growth of ES cells", "setting": "mouse ES cells", "value": "substantial inhibition"}, {"measurement": "growth inhibition of NIH 3T3 cells", "setting": "NIH 3T3", "value": "did not display any significant growth inhibition"}]}]}
